The source of these data is publication PMC11044719 (Journal of Enzyme Inhibition and Medicinal Chemistry, 2024).

Each structure is given as a SMILES string.

One data set concerns the target FGFR4 kinase (Homo sapiens, UniProt P22455). As to the kind of experiment: biochemical. It counts as biochemical. Conditions: for inhibition at 1 µM: read-out: % inhibition against FGFR4 kinase.
A further data set addresses FGFR3 (Homo sapiens, UniProt P22607). In words: In vitro kinase assay. Format: biochemical. Conditions: read-out: % inhibition at 1 μM FGFR3. The gist of the method:
(§1)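 Test compound at 0.1 and 1 μM against each FGFR isoform with ATP at its Km concentration; percent inhibition reported.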

Data set [1] in a line: Metabolic stability assay in human liver microsomes. It counts as in vitro ADME. The following applies: pH 7. In general terms: Liver microsomes are vesicles of endoplasmic reticulum, rich in cytochrome P450 enzymes.
Data set [2] in a line: Metabolic stability assay in mouse liver microsomes. Format: in vitro ADME. Conditions: pH 7. In a few lines: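 Human or mouse liver microsomes (0.5 mg/ml) were pre-incubated 5 min at 37 °C with 1 μM test compound in 0.1 M phosphate buffer, pH 7. NADPH regenerating system was added and the mix incubated 30 min at 37 °C. Acetonitrile with internal standard stopped the reaction. Parent compound was measured by LC-MS/MS, with % remaining at 30 min versus 0 min, in duplicate.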

The target of the next data set is FGFR1 (Homo sapiens, UniProt P11362). As to the kind of experiment: In vitro kinase assay. It counts as biochemical. Conditions: read-out: % inhibition at 1 μM FGFR1. In a few lines: as §1
A further data set has as its target FGFR2 (Homo sapiens, UniProt P21802). As to the kind of experiment: In vitro kinase assay. Format: biochemical. Conditions: read-out: % inhibition at 1 μM FGFR2. The gist of the method: as §1

FGFR4 kinase, sequence (P22455 22-802): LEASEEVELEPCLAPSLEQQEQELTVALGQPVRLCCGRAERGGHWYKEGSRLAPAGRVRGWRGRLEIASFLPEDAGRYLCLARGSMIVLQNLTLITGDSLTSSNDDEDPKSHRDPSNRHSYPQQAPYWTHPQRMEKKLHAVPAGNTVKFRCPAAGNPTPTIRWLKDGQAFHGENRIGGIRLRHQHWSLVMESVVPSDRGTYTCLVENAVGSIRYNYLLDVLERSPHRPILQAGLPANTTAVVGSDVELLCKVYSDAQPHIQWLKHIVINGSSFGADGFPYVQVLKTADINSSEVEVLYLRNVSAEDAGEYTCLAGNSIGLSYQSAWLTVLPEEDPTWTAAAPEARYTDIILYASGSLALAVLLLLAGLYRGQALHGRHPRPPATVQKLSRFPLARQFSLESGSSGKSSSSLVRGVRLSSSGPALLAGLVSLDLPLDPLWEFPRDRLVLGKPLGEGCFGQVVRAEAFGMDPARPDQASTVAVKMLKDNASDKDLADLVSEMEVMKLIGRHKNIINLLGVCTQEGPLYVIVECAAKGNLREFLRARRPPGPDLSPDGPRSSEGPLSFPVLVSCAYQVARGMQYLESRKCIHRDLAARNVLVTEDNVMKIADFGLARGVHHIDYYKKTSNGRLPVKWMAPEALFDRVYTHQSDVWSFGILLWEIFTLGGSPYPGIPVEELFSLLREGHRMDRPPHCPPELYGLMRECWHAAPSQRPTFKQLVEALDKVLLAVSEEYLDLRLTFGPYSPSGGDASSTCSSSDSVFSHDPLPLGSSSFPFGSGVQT
FGFR3, sequence (P22607 23-806): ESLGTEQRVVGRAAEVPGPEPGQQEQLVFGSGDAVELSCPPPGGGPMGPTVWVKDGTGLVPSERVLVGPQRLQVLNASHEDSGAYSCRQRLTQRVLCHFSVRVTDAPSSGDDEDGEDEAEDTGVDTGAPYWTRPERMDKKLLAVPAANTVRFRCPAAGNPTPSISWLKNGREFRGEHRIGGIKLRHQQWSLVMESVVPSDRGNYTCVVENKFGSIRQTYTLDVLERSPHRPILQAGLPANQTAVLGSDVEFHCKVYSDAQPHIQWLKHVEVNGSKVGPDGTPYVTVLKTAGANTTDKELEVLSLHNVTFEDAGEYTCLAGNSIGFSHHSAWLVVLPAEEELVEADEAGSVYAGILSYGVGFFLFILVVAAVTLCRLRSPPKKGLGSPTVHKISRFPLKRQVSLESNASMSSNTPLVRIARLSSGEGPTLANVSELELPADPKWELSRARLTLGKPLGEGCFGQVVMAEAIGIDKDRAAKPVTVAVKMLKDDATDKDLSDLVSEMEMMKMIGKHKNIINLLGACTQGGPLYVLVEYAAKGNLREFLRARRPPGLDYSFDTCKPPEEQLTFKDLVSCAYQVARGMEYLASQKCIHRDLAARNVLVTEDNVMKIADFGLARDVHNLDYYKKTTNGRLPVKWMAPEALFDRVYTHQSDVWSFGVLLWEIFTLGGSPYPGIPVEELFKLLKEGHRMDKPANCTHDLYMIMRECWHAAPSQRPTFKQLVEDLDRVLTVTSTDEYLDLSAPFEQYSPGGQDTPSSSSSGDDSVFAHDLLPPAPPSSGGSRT
FGFR2, sequence (P21802 22-821): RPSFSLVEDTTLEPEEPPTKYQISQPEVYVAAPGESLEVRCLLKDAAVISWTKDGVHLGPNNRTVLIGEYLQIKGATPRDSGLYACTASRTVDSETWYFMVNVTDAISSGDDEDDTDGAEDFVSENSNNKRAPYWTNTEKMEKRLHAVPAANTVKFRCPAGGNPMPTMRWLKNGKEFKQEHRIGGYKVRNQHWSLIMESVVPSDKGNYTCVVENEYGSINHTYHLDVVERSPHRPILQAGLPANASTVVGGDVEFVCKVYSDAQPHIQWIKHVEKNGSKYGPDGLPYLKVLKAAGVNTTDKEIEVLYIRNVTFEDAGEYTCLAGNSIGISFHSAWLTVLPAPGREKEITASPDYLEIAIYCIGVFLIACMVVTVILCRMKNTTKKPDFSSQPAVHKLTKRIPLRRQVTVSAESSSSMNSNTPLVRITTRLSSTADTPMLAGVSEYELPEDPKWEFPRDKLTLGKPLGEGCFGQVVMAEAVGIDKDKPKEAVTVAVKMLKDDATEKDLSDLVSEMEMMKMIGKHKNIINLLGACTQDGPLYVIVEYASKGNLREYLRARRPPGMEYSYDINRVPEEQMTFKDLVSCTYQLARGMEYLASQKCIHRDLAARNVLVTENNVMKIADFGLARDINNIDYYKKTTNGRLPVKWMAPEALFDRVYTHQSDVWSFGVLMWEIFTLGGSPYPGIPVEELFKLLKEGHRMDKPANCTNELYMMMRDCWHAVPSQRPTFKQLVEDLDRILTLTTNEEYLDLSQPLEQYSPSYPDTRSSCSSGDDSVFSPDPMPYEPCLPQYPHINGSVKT
FGFR1, sequence (P11362 22-822): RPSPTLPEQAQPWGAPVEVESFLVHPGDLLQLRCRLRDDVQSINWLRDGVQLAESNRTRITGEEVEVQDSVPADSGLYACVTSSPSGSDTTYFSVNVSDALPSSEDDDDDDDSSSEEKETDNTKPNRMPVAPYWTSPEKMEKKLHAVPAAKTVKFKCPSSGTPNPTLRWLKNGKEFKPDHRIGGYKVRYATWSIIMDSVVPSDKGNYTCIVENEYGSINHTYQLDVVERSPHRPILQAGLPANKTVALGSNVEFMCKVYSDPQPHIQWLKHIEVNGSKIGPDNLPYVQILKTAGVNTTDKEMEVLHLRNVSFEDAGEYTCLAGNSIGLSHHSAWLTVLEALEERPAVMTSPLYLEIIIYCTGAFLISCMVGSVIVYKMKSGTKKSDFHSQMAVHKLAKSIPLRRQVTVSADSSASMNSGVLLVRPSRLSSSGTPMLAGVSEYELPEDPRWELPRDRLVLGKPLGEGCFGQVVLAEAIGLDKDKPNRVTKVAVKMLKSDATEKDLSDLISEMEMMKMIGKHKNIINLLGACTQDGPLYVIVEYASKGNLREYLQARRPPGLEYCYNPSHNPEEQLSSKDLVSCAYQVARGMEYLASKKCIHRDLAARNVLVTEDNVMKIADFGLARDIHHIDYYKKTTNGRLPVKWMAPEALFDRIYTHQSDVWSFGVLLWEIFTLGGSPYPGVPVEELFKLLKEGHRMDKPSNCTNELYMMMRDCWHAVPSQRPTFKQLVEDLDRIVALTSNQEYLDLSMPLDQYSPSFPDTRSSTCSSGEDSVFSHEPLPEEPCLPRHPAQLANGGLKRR

By inhibition is commonly meant the relative decrease from the control value, in per cent. For the compound `C=CC(=O)Nc1ccccc1C(=O)Nc1cccnn1` [2a, 2-Acrylamido-N-(pyridazin-3-yl)benzamide], the inhibition at 1 µM at FGFR4 kinase is 21%.

Turning to `C=CC(=O)Nc1ccccc1C(=O)Nc1ccccn1` [2b, 2-Acrylamido-N-(pyridin-2-yl)benzamide], the inhibition at 1 µM at FGFR4 kinase came to 9%.

As for `C=CC(=O)Nc1ccccc1C(=O)Nc1cccnc1` [2c, 2-Acrylamido-N-(pyridin-3-yl)benzamide], the inhibition at 1 µM at FGFR4 kinase came to 7%.

As to `C=CC(=O)Nc1ccccc1C(=O)Nc1ncccn1` [2d, 2-Acrylamido-N-(pyrimidin-2-yl)benzamide], the inhibition at 1 µM at FGFR4 kinase is 6%.

As to `C=CC(=O)Nc1ccccc1C(=O)Nc1ccncn1` [2e, 2-Acrylamido-N-(pyrimidin-4-yl)benzamide], on FGFR4 kinase, the inhibition at 1 µM is 12%.

For `C=CC(=O)Nc1ccccc1C(=O)Nc1cnccn1` [2f, 2-Acrylamido-N-(pyrazin-2-yl)benzamide], the inhibition at 1 µM at FGFR4 kinase stood at 9%.

For the compound `C=CC(=O)Nc1ccccc1C(=O)Nc1ccc(Cl)nn1` [2g, 2-Acrylamido-N-(6-chloropyridazin-3-yl)benzamide], at FGFR4 kinase, the inhibition at 1 µM was determined as 30%.

Turning to `C#Cc1ccc(NC(=O)c2ccccc2NC(=O)C=C)cn1` [2h, 2-Acrylamido-N-(6-ethynylpyridin-3-yl)benzamide], on FGFR4 kinase, the inhibition at 1 µM was 44%.

`C#Cc1ccc(NC(=O)c2ccccc2NC(=O)C=C)nn1` [2i, 2-Acrylamido-N-(6-ethynylpyridazin-3-yl)benzamide]: the inhibition at 1 µM at FGFR4 kinase amounted to 49%.

Regarding `C=CC(=O)Nc1ccccc1C(=O)Nc1cc(C)on1` [2j, 2-Acrylamido-N-(5-methylisoxazol-3-yl)benzamide], the inhibition at 1 µM on FGFR4 kinase was found to be 5%.

Consider `C=CC(=O)Nc1ccccc1C(=O)Nc1n[nH]c2ccccc12` [2k, 2-Acrylamido-N-(1H-indazol-3-yl)benzamide], for which the inhibition at 1 µM at FGFR4 kinase stood at 4%.

Regarding `C=CC(=O)Nc1ccccc1C(=O)Nc1ncnc2ccccc12` [2l, 2-Acrylamido-N-(quinazolin-4-yl)benzamide], at FGFR4 kinase, the inhibition at 1 µM is 0%.

Regarding `C=CC(=O)Nc1ccccc1C(=O)Nc1ccc(C#CCN(C)C)nn1` [4a, 2-Acrylamido-N-(6–(3-(dimethylamino)prop-1-yn-1-yl)pyridazin-3-yl)benzamide], the inhibition at 1 µM at FGFR4 kinase came to 10%.

For the compound `C=CC(=O)Nc1ccccc1C(=O)Nc1ccc(C#CCOC)nn1` [4b, 2-Acrylamido-N-(6–(3-methoxyprop-1-yn-1-yl)pyridazin-3-yl)benzamide], the inhibition at 1 µM at FGFR4 kinase turned out to be 47%.

For orientation: IC50 means the concentration that inhibits the measured activity by half. A lower IC50 goes with inhibition by little substance. One may read the amount remaining as the share of the starting amount still present when the sample was taken. For `C=CC(=O)Nc1ccccc1C(=O)Nc1ccc(C#Cc2ccc(OC)cc2)nn1` [4c, 2-Acrylamido-N-(6-((4-methoxyphenyl)ethynyl)pyridazin-3-yl)benzamide], the IC50 at FGFR4 kinase is 33 nM. The “fold more potent than staurosporin (IC50)” value on FGFR4 kinase is listed as 5 fold. At FGFR4 kinase (FGFR4 IC50 compared with other derivatives of Table 3), the “fold improvement of IC50 compared to that of other derivatives” value was around 10 fold. Also, the inhibition at 1 µM at FGFR4 kinase is 97%; at FGFR3, 0%. Also, the amount remaining at 0.5 h, 1 μM in data set [1] was 7.5%; in data set [2], 25.2%.

As for `C=CC(=O)Nc1ccccc1C(=O)Nc1ccc(C#Cc2cccc(OC)c2)nn1` [4d, 2-Acrylamido-N-(6-((3-methoxyphenyl)ethynyl)pyridazin-3-yl)benzamide], at FGFR4 kinase, the half-maximal inhibitory concentration (IC50) came to 424 nM and the inhibition at 1 µM worked out at 86%.

For the compound `C=CC(=O)Nc1ccccc1C(=O)Nc1ccc(C#Cc2ccccc2OC)nn1` [4e, 2-Acrylamido-N-(6-((2-methoxyphenyl)ethynyl)pyridazin-3-yl)benzamide], the inhibition at 1 µM at FGFR4 kinase worked out at 42%.

For `C=CC(=O)Nc1ccccc1C(=O)Nc1ccc(C#Cc2cc(OC)cc(OC)c2)nn1` [4f, 2-Acrylamido-N-(6-((3,5-dimethoxyphenyl)ethynyl)pyridazin-3-yl)benzamide], on FGFR4 kinase, the inhibition at 1 µM is 80%.

Regarding `C=CC(=O)Nc1ccccc1C(=O)Nc1ccc(C#Cc2cccc(N(C)C)c2)nn1` [4g, 2-Acrylamido-N-(6-((3-(dimethylamino)phenyl)ethynyl)pyridazin-3-yl)benzamide], the inhibition at 1 µM on FGFR4 kinase worked out at 59%.

For `C=CC(=O)Nc1ccccc1C(=O)Nc1ccc(C#Cc2ccc(N(C)C)cc2)nn1` [4h, 2-Acrylamido-N-(6-((4-(dimethylamino)phenyl)ethynyl)pyridazin-3-yl)benzamide], the inhibition at 1 µM at FGFR4 kinase stood at 92%.

Take `C=CC(=O)Nc1ccccc1C(=O)Nc1ccc(C#Cc2ccccc2)nn1` [4i, 2-Acrylamido-N-(6-(phenylethynyl)pyridazin-3-yl)benzamide]: on FGFR4 kinase, the IC50 came out at 235 nM and the inhibition at 1 µM was determined as 91%.

As to `C=CC(=O)Nc1ccccc1C(=O)Nc1ccc(C#Cc2cccnc2)nn1` [4j, 2-Acrylamido-N-(6-(pyridin-3-ylethynyl)pyridazin-3-yl)benzamide], on FGFR4 kinase, the inhibition at 1 µM stood at 13%.

Consider `C=CC(=O)Nc1ccccc1C(=O)Nc1ccc(C#CC2CCCCC2)nn1` [4k, 2-Acrylamido-N-(6-(cyclohexylethynyl)pyridazin-3-yl)benzamide], for which the inhibition at 1 µM on FGFR4 kinase turned out to be 25%.

For the compound `C=CC(=O)Nc1ccccc1C(=O)Nc1ccc(C#Cc2cccc3ccccc23)nn1` [4l, 2-Acrylamido-N-(6-(naphthalen-1-ylethynyl)pyridazin-3-yl)benzamide], the inhibition at 1 µM at FGFR4 kinase was 17%.

On to `C=CC(=O)Nc1ccccc1C(=O)Nc1ccc(C#CCOc2cccc(OC)c2)nn1` [4m, 2-Acrylamido-N-(6–(3-(3-methoxyphenoxy)prop-1-yn-1-yl)pyridazin-3-yl)benzamide], for which, at FGFR4 kinase, the inhibition at 1 µM came out at 37%.

For the compound `C=CC(=O)Nc1ccccc1C(=O)Nc1ccc(Oc2cccc(OC)c2)nn1` [4n, 2-Acrylamido-N-(6–(3-methoxyphenoxy)pyridazin-3-yl)benzamide], the inhibition at 1 µM on FGFR4 kinase was 7%.

With `C=CC(=O)Nc1ccccc1C(=O)Nc1ccc(-c2cccc(OC)c2)nn1` [4o, 2-Acrylamido-N-(6–(3-methoxyphenyl)pyridazin-3-yl)benzamide], the inhibition at 1 µM at FGFR4 kinase is 39%.

On to `C=CC(=O)Nc1ccccc1C(=O)Nc1ccc(CCc2cccc(OC)c2)nn1` [4p, 2-Acrylamido-N-(6–(3-methoxyphenethyl)pyridazin-3-yl)benzamide], for which the inhibition at 1 µM on FGFR4 kinase was 26%.

With `C=CC(=O)Nc1ccccc1C(=O)Nc1ccc(CCc2cccc(N(C)C)c2)nn1` [4q, 2-Acrylamido-N-(6–(3-(dimethylamino)phenethyl)pyridazin-3-yl)benzamide], the inhibition at 1 µM on FGFR4 kinase was determined as 13%.

`C=CC(=O)Nc1ccccc1C(=O)Nc1ccc(C#Cc2ccc3c(c2)OCO3)nn1` [4s, 2-Acrylamido-N-(6–(2-(1,3-benzodioxol-5-yl)ethynyl)pyridazin-3-yl)benzamide]: at FGFR4 kinase, the half-maximal inhibitory concentration (IC50) was found to be 319 nM and the inhibition at 1 µM is 92%. In addition, the fraction remaining at 0.5 h, 1 μM in data set [1] is 62.1%. The fraction remaining at 0.5 h, 1 μM in data set [2] was 53.9%.

For `CCC(=O)Nc1ccccc1C(=O)Nc1ccc(C#Cc2ccc(OC)cc2)nn1` [4t, N-[6-[2–(4-methoxyphenyl)ethynyl]pyridazin-3-yl]-2-(propanoylamino)benzamide], the inhibition at 1 µM on FGFR4 kinase was found to be 0%.

`C=CC(=O)N[C@H]1CCOC[C@H]1Nc1ncc2cc(-c3c(Cl)c(OC)cc(OC)c3Cl)ccc2n1` [BLU554, fisogatinib, reference compound]: the inhibition at 1 µM at FGFR4 kinase turned out to be 97%; on FGFR1, 29%; on FGFR2, 11%; on FGFR3 it was 10%.
